According to ChEMBL document CHEMBL3351861, “New synthetic sulfone derivatives inhibit growth, adhesion and the leucine arylamidase APE2 gene expression of Candida albicans in vitro” (2015):

Columns and labels:
Type in all cases: functional
Details in all cases: read-out: GI
Candida albicans [1] = assay: Antifungal activity against Candida albicans 90028 assessed as growth inhibition at 1 ug/ml by CLSI M27-A3 method
Procedure, shortened: (§1)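 CLSI M27-A3 broth microdilution in RPMI, read after 48 h. Strains pre-grown 18 h in YEPD at 30°C. Final inoculum 0.5×10^2–2.5×10^3 cells/ml. Two-fold dilutions in RPMI came from a 1600 µg/ml stock in water with 9% DMSO; final DMSO was 0.09%. OD405 read, % inhibition = 100 − (CTW−SCW)/(GCW−SCW). Triplicate on three occasions, mean±SD.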

Candida albicans [2] = assay: Antifungal activity against Candida albicans CAI4 expressing delta-cph1 gene assessed as growth inhibition at 1 ug/ml by CLSI M27-A3 method; procedure, shortened: as §1
Candida albicans [3] = assay: Antifungal activity against Candida albicans CAI4 expressing delta-cph1 (CPH1) gene assessed as growth inhibition at 1 ug/ml by CLSI M27-A3 method; procedure, shortened: as §1
Candida albicans [4] = assay: Antifungal activity against Candida albicans CAI4 expressing delta-efg1 gene assessed as growth inhibition at 1 ug/ml by CLSI M27-A3 method
Procedure, shortened: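 CLSI M27-A3 broth microdilution in RPMI. Final inoculum 0.5×10^2 to 2.5×10^3 cells/ml. Seven two-fold concentrations from 0.25 to 16 µg/ml, with DMSO held at 0.09% (v/v) in all wells. Compound-free growth controls and sterility controls are run for each strain. […] Triplicate on three occasions.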

Candida albicans [5] = assay: Antifungal activity against Candida albicans CAI4 expressing delta-efg1 (EFG1) gene assessed as growth inhibition at 1 ug/ml by CLSI M27-A3 method; procedure, shortened: as §1
Candida albicans [6] = assay: Antifungal activity against Candida albicans CAI4 expressing delta-cph1/delta-efg1 gene assessed as growth inhibition at 1 ug/ml by CLSI M27-A3 method; procedure, shortened: as §1
Candida albicans [7] = assay: Antifungal activity against Candida albicans CAI4 expressing delta-cph1/delta-efg1 (EFG1) gene assessed as growth inhibition at 1 ug/ml by CLSI M27-A3 method; procedure, shortened: as §1

Measured: inhibition of growth at 1 µg/mL

C[C@@H]1[C@H](O)[C@@H](C)/C=C/C=C/C=C/C=C/C=C/C=C/C=C/[C@H](O[C@@H]2O[C@H](C)[C@@H](O)[C@H](N)[C@@H]2O)C[C@@H]2O[C@](O)(C[C@@H](O)C[C@@H](O)[C@H](O)CC[C@@H](O)C[C@@H](O)CC(=O)O[C@H]1C)C[C@H](O)[C@H]2C(=O)O [AMPHOTERICIN B]
100%: all assays above
